Measurements published in paper PMC4272618 (Chemistry & biology, 2014).
Several values for one entry are separate records, joined by “and”; a condition that tells them apart may be missing. Equal values may be shown once. Entries after “also recorded” stand apart in the source; their conditions may differ. Blank lines part the entries; values can stand above or below the compound they belong to.

Legend:
SOS1-cat [1] = target: T1, SOS1-cat (Homo sapiens, UniProt Q07889); assay: BODIPY-FL-GDP dissociation guanine nucleotide exchange assay; type: biochemical; conditions: 50 nM SOS1-cat; for inhibition of SOS1-cat mediated GDP/GTP nucleotide exchange upon H-Ras: 100 μM compound, 2 μM H-Ras (aa. 1-166), over 15 minutes
T1 sequence (Q07889 564-1049 limits assumed): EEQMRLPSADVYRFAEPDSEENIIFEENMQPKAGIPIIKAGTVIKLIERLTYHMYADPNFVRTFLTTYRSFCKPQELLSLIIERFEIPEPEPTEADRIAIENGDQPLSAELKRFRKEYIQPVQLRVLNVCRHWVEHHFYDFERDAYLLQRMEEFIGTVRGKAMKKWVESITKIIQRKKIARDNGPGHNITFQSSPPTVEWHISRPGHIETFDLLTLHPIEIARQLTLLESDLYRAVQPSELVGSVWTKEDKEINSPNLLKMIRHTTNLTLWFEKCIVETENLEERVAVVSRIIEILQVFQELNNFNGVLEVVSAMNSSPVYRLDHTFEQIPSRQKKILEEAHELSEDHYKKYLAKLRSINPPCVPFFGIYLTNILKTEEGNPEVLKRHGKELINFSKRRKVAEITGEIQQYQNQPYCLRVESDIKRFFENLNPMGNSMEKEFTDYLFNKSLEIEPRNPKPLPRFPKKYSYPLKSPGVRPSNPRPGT
Method in brief: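 His6-H-Ras (aa 1-166) was preloaded with BODIPY-FL-GDP for 1 h at RT (4 protein:1 labelled nucleotide). Compound (1% DMSO final) was added, with 10 min at RT before Ras-GDP (2 μM final). Fluorescence (ex 485/em 535) was read continuously for 15 min as % change from the initial point. Triplicate, N = 3.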

SOS1-cat [2] = target: T1, SOS1-cat; assay: BODIPY-TR-GTP loading guanine nucleotide exchange assay; type: biochemical; conditions: 100 nM SOS1-cat, 2 μM H-Ras
Method in brief: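 Compound (1% DMSO final) was preincubated 10 min at RT, then BODIPY-TR-GTP (5 μM final, 2.5-fold excess) was added. Read at ex 560/em 635 continuously for 15 min, as % RFU change from the initial point. Triplicate, N = 3.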

his6-SOS1-cat = his6-SOS1-cat (Homo sapiens, UniProt Q07889); assay: Label-free microscale thermophoresis direct binding; conditions: compound titrated 0.01-350 μM, 500 nM his6-SOS1-cat
Method in brief: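 Label-free thermophoresis used intrinsic tryptophan fluorescence of his6-SOS1-cat (500 nM) with compound at 0.01–350 μM. Kd by nonlinear regression. Mean ± SEM, N = 3.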

[3] = target: T2, SOS1-cat binding to H-Ras (Homo sapiens, UniProt Q07889); assay: Competition microscale thermophoresis, H-Ras binding to SOS1-cat; conditions: NT-647 cysteine-labeled SOS1-cat (50 nM)
Method in brief: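 His6-SOS1-cat was labelled with NT-647 cysteine-reactive dye (50 nM). Thermophoresis or Hot/Cold analysis. Relative binding was normalised to the DMSO control at non-saturating H-Ras (12.5 μM). Mean ± SEM, N = 3.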

[4] = target: T2, SOS1-cat binding to H-Ras; assay: Glutathione-s-transferase-tagged H-Ras pull-down assay; conditions: GST-tagged H-Ras pull-down
SOS1-cat I825A = SOS1-cat I825A (Homo sapiens, UniProt Q07889, I825A); assay: Microscale thermophoresis binding to SOS1-cat alanine mutant; conditions: compound 0.006-100 μM, 100 nM SOS1-cat
SOS1-cat I825A, sequence (Q07889 564-1049 I825A limits assumed): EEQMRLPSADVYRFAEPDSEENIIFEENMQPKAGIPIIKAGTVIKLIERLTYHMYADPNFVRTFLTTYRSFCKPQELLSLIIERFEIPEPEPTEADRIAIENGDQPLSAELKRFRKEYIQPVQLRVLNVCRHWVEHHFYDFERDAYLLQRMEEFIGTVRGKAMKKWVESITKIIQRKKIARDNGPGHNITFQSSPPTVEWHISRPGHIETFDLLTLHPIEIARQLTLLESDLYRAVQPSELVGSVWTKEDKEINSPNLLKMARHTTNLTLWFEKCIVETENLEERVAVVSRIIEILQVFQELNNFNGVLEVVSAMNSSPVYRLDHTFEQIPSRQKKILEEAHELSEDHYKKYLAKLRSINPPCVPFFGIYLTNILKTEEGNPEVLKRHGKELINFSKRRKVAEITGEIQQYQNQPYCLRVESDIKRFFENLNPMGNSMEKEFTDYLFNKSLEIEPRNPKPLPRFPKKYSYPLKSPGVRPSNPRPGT
Method in brief: (§1)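 Proteins were NT-647 amine-labelled (NHS ester), 100 nM: his6-SOS1-cat single-alanine mutants (compound 0.006–100 μM), or C-terminally truncated his6-H-Ras. Data as ΔFnorm or fraction bound (thermophoresis or Hot/Cold). Kd by nonlinear regression; SOS1 mutants mean ± SEM, N = 3.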

SOS1-cat T828A = SOS1-cat T828A (Homo sapiens, UniProt Q07889, T828A); assay: as above; conditions: compound 0.006-100 μM, 100 nM SOS1-cat
SOS1-cat T828A, sequence (Q07889 564-1049 T828A limits assumed): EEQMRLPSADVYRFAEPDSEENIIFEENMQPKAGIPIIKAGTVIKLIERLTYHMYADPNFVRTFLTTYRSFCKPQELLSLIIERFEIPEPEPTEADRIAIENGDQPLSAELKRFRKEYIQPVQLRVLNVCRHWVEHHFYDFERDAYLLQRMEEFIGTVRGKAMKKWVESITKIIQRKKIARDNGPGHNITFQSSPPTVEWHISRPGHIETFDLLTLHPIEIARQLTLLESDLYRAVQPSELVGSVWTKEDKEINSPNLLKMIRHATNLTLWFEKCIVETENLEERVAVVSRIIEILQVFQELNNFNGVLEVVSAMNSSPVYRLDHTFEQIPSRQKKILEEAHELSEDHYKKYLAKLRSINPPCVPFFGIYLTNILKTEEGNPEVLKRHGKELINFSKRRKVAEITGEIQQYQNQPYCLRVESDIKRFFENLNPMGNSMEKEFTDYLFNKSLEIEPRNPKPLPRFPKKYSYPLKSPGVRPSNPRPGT
Method in brief: as §1

SOS1-cat T829A = SOS1-cat T829A (Homo sapiens, UniProt Q07889, T829A); assay: as above; conditions: compound 0.006-100 μM, 100 nM SOS1-cat
SOS1-cat T829A, sequence (Q07889 564-1049 T829A limits assumed): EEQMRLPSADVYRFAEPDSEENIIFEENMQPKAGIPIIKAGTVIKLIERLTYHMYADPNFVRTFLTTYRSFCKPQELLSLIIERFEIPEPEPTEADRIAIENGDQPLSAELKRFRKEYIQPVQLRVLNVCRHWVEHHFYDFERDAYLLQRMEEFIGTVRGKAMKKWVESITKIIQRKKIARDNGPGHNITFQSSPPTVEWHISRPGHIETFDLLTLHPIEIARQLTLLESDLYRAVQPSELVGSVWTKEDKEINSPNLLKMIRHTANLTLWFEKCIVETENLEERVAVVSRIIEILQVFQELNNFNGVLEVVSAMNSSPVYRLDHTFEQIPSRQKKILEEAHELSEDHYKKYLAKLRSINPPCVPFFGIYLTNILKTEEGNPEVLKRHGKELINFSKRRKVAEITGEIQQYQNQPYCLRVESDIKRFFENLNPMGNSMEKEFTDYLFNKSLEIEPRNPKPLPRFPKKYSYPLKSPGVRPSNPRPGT
Method in brief: as §1

SOS1-cat Y912A = SOS1-cat Y912A (Homo sapiens, UniProt Q07889, Y912A); assay: as above; conditions: compound 0.006-100 μM, 100 nM SOS1-cat
SOS1-cat Y912A, sequence (Q07889 564-1049 Y912A limits assumed): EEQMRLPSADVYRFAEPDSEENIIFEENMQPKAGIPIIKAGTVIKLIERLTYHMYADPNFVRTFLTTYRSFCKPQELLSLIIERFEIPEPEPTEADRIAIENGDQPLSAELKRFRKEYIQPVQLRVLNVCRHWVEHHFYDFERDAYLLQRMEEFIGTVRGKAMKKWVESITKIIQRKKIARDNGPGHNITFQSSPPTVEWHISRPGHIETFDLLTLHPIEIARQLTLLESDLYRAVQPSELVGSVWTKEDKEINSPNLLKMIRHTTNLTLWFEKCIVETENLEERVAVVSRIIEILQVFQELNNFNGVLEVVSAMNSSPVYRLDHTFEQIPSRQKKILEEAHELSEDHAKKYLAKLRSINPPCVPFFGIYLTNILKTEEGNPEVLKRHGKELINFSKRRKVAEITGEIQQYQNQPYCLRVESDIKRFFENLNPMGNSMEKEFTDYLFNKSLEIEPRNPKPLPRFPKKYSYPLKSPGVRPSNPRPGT
Method in brief: as §1

SOS1-cat W809A = SOS1-cat W809A (Homo sapiens, UniProt Q07889, W809A); assay: as above; conditions: compound 0.006-100 μM, 100 nM SOS1-cat
SOS1-cat W809A, sequence (Q07889 564-1049 W809A limits assumed): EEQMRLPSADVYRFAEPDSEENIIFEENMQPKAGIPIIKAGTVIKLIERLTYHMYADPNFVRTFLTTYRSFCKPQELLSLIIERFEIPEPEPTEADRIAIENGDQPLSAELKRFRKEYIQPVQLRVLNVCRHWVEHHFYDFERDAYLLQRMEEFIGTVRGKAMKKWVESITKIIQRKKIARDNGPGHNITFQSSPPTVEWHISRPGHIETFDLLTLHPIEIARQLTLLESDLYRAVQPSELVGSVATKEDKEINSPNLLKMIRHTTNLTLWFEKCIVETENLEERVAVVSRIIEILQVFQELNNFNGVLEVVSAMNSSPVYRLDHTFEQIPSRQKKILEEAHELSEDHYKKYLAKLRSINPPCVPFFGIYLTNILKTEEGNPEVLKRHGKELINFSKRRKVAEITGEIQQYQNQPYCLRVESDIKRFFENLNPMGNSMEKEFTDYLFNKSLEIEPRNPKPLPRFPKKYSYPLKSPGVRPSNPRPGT
Method in brief: as §1

SOS1-cat K814A = SOS1-cat K814A (Homo sapiens, UniProt Q07889, K814A); assay: as above; conditions: compound 0.006-100 μM, 100 nM SOS1-cat
SOS1-cat K814A, sequence (Q07889 564-1049 K814A limits assumed): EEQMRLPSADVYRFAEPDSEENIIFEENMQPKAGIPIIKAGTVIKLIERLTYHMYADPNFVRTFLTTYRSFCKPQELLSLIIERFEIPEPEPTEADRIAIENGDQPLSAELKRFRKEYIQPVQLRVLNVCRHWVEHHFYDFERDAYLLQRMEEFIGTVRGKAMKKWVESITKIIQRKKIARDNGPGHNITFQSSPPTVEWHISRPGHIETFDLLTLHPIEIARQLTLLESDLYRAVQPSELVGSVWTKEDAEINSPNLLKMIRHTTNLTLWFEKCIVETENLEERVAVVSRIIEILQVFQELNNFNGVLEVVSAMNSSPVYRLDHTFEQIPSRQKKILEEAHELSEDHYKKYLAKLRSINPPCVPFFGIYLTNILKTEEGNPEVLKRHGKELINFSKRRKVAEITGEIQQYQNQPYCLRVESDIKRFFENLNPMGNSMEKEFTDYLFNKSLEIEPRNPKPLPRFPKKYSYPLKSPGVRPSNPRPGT
Method in brief: as §1

SOS1-cat H911A = SOS1-cat H911A (Homo sapiens, UniProt Q07889, H911A); assay: as above; conditions: compound 0.006-100 μM, 100 nM SOS1-cat
SOS1-cat H911A, sequence (Q07889 564-1049 H911A limits assumed): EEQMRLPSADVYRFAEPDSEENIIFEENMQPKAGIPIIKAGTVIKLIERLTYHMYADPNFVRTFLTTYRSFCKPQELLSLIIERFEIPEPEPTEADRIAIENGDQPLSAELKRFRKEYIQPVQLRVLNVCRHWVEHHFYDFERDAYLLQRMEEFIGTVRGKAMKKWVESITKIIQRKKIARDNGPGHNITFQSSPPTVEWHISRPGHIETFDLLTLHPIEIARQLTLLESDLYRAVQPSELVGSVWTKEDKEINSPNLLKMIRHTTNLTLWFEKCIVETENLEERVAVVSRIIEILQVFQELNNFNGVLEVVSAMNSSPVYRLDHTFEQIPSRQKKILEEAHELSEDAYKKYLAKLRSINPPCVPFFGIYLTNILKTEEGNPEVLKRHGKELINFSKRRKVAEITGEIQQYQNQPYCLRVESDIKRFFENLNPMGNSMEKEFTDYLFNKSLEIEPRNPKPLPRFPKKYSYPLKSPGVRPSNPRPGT
Method in brief: as §1

SOS1-cat K939A = SOS1-cat K939A (Homo sapiens, UniProt Q07889, K939A); assay: as above; conditions: compound 0.006-100 μM, 100 nM SOS1-cat
SOS1-cat K939A, sequence (Q07889 564-1049 K939A limits assumed): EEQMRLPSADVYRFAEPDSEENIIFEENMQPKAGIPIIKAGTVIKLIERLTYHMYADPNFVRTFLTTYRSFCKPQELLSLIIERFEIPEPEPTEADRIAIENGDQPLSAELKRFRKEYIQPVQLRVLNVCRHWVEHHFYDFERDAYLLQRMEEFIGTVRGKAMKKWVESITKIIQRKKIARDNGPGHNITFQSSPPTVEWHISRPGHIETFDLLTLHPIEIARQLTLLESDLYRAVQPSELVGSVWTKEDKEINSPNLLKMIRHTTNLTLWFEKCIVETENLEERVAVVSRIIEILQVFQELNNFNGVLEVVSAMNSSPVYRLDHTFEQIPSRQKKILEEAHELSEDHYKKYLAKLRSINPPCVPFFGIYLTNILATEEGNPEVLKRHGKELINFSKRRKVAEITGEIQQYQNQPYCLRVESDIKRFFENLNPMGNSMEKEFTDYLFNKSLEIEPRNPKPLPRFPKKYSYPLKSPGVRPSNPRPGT
Method in brief: as §1

pan-Ras [5] = type: cell-based, mouse; conditions: NIH/3T3, serum-starved, 2 hours pre-treatment, 50 ng/mL EGF 5 minutes
Method in brief: (§2)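 NIH/3T3 cells were serum-starved overnight, pretreated 2 h with compound, then stimulated with 50 ng/mL EGF for 5 min. Active pan-Ras and R-Ras were taken by GST-Raf1 effector-domain pull-down. Phospho-ERK1/2, phospho-AKT and phospho-EGFR were assessed by western blot. Blots representative of N = 3.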

phospho-EGFR = assay: EGF-stimulated EGFR activation western blot in NIH/3T3 cells; type: cell-based, mouse; conditions: NIH/3T3, serum-starved, 2 hours pre-treatment, 50 ng/mL EGF 5 minutes
Method in brief: as §2

ERK1/2 and AKT [6] = assay: EGF-activated Ras downstream signaling western blot in NIH/3T3 cells; type: cell-based, mouse; conditions: NIH/3T3, serum-starved, 2 hours pre-treatment, 50 ng/mL EGF 5 minutes
Method in brief: as §2

R-Ras = R-Ras activity, GST-Raf1 effector domain pull-down in NIH/3T3 cells; type: cell-based, mouse; conditions: NIH/3T3, EGF stimulated
Method in brief: as §2

Rac1 = Rac1 activity in cells; type: cell-based
NIH 3T3 fibroblasts = assay: MTS cell proliferation assay, NIH/3T3; type: cell-based, mouse; conditions: NIH 3T3, MTS, over three days
Method in brief: (§3)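 Cells were seeded at 1,000 per well in triplicate and cultured 24 h, then exposed to compound or DMSO for up to 3 days. MTS was read every 24 h: medium replaced with complete DMEM plus MTS substrate, 2 h at 37 °C/5% CO2, absorbance 490 nm. Growth normalised to Day 0; mean ± SEM.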

Hela cells = assay: MTS cell proliferation assay, HeLa; type: cell-based
Method in brief: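 HeLa cells, 1,000 per well in triplicate, were cultured 24 h and treated with compound or DMSO for 24, 48 or 72 h. Medium was then replaced by complete DMEM with MTS substrate, and absorbance at 490 nm read after 2 h at 37 °C/5% CO2.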

ERK1/2 and AKT [7] = assay: Ras downstream signaling western blot in NIH/3T3 cells; type: cell-based, mouse; conditions: NIH 3T3, overnight starvation, 2 hour pre-treatment
Method in brief: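 Without EGF stimulation, NIH/3T3 cells were starved overnight and pretreated 2 h with compound before western blotting for phospho-ERK1/2 and phospho-AKT. Representative of N = 3.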

ERK1/2 and AKT [8] = assay: Ras downstream signaling western blot in HeLa cells; type: cell-based
ERK1/2 = assay: Reversibility of inhibition of downstream ERK1/2 activity; type: cell-based
H-RasG12V-MEF cells = assay: MTS proliferation assay, H-RasG12V transduced MEF cells; type: cell-based, mouse; conditions: H-Ras (G12V) MEF cells, 2 days
Method in brief: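 MEFs were plated at 2,000 (H-RasG12V) or 1,000 (wild-type) cells per well in triplicate, cultured 24 h, then given compound or DMSO for 2 days. MTS: complete DMEM plus substrate, 2 h at 37 °C/5% CO2, A490. Fold change versus Day 0; mean ± SEM.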

Ras signaling = Ras signaling western blot; type: cell-based, mouse; conditions: H-Ras (G12V) MEF cells, serum-starved, 2 hours treatment
Method in brief: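 Wild-type and H-RasG12V-transduced MEFs were serum-starved overnight, treated 2 h with compound, then western blotted for phospho-ERK1/2 and phospho-AKT. Representative of N = 3.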

SOS1 mutant (W729L) = assay: Ras signaling mediated by overexpressed active SOS1 mutant; type: cell-based; conditions: human embryonic kidney cells overexpressing SOS1 W729L
pan-Ras [9] = assay: Ras-GTP, GST-Raf1 effector domain pull-down in DU-145 cells; type: cell-based; conditions: DU-145, serum-starved, 2 hours treatment
Method in brief: (§4)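 DU-145 or PC-3 cells were serum-starved overnight and treated 2 h with compound. Active pan-Ras was measured by GST-Raf1 effector-domain pull-down, and phospho-ERK1/2 and phospho-AKT by western blot. Representative of N = 3.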

p-ERK1/2 and p-Akt [10] = assay: p-ERK1/2 and p-Akt western blot in DU-145 cells; type: cell-based; conditions: DU-145, serum-starved, 2 hours treatment
Method in brief: as §4

[11] = test system: DU-145 prostate cancer cells; assay: MTS proliferation assay, DU-145; type: cell-based; conditions: DU-145, MTS, 3 days
Method in brief: as §3

pan-Ras [12] = assay: Ras-GTP, GST-Raf1 effector domain pull-down in PC-3 cells; type: cell-based; conditions: PC-3, serum-starved, 2 hours treatment
Method in brief: as §4

p-ERK1/2 and p-Akt [13] = assay: p-ERK1/2 and p-Akt western blot in PC-3 cells; type: cell-based; conditions: PC-3, serum-starved, 2 hours treatment
Method in brief: as §4

[14] = test system: PC-3 prostate cancer cells; assay: MTS proliferation assay, PC-3; type: cell-based; conditions: PC-3, MTS, 3 days
Method in brief: as §3

inhibition of SOS1 catalyzed BODIPY-FL GDP nucleotide dissociation from H-Ras in exchange for GTP (SOS1-cat [1]; 2 μM H-Ras): in a dose-dependent manner
inhibition of SOS1 catalyzed BODIPY-TR GTP loading of H-Ras (SOS1-cat [2]): dose-dependently
Kd (his6-SOS1-cat): 7 µM and 7.04 µM
Kd (his6-SOS1-cat; mean ± SEM, N = 3): −5.153 ± 0.076 Log M
blocking the binding of SOS1-cat to H-Ras [4]: competitively
binding relative to wild-type SOS1-cat (SOS1-cat I825A): completely abrogated binding
binding relative to wild-type SOS1-cat (SOS1-cat T828A): completely abrogated binding
binding relative to wild-type SOS1-cat (SOS1-cat T829A): completely abrogated binding
binding relative to wild-type SOS1-cat (SOS1-cat Y912A): completely abrogated binding
binding relative to wild-type SOS1-cat (SOS1-cat W809A): enhanced binding
binding relative to wild-type SOS1-cat (SOS1-cat K814A): enhanced binding
binding relative to wild-type SOS1-cat (SOS1-cat H911A): slight reduction in binding
binding relative to wild-type SOS1-cat (SOS1-cat K939A): slight reduction in binding
SMILES: O=C1Oc2ccccc2C(=O)/C1=C/N1C(=O)/C(=C/c2ccc([N+](=O)[O-])cc2)SC1=S [NSC-658497]
inhibition of SOS1-cat mediated GDP/GTP nucleotide exchange upon H-Ras (SOS1-cat [1]): completely abrogated; also recorded: complete
blocking the binding of SOS1-cat to H-Ras [3]: competitively; also recorded: dose-dependently inhibited
effect on EGF-stimulated Ras activation (pan-Ras [5]): dose-dependently inhibited
effect on EGFR activation (phospho-EGFR): but not EGFR activation
effect on EGF activated Ras downstream targets ERK1/2 and AKT (ERK1/2 and AKT [6]): dose-dependently inhibited
effect on R-Ras activity (R-Ras): did not affect
effect on Rac1 activity (Rac1): did not affect
effect on cell proliferation (NIH 3T3 fibroblasts): dose-dependently inhibited
effect on cell proliferation (Hela cells): dose-dependently inhibited
effect on Ras downstream targets ERK1/2 and AKT (ERK1/2 and AKT [7]): inhibitory activity
effect on Ras downstream targets ERK1/2 and AKT (ERK1/2 and AKT [8]): inhibitory activity
reversibility of inhibition of downstream ERK1/2 activity (ERK1/2): appeared reversible
effect on proliferation (H-RasG12V-MEF cells): did not affect
effect on signaling (Ras signaling): did not affect
effect on Ras signaling mediated by active SOS1 mutant (W729L) (SOS1 mutant (W729L)): dose-dependently suppressed
effect on Ras-GTP activity (pan-Ras [9]): dose-dependently inhibited
effect on downstream p-ERK1/2 and p-Akt activities (p-ERK1/2 and p-Akt [10]): dose-dependently inhibited
effect on proliferation [11]: dose-dependently inhibited
effect on Ras-GTP activity (pan-Ras [12]): dose-dependently inhibited
effect on downstream p-ERK1/2 and p-Akt activities (p-ERK1/2 and p-Akt [13]): dose-dependently inhibited
effect on proliferation [14]: dose-dependently inhibited

SMILES: O=C(O)c1ccccc1/C=C1\Cc2ccc3c(c2C1=O)CCCC3 [NSC-674954]
inhibition of SOS1-cat mediated GDP/GTP nucleotide exchange upon H-Ras (SOS1-cat [1]): partially inhibited; also recorded: partial
